Published values pooled from the literature.
Compare with care: the assays were run in different laboratories. pIC50, pKd, pKi: −log10 of the molar value.
PFF0160c E182D: Dihydroorotate dehydrogenase (quinone), mitochondrial (PFF0160c, Plasmodium falciparum, UniProt Q08210, E182D)
SIGMAR1: Sigma non-opioid intracellular receptor 1 (SIGMAR1, Homo sapiens, UniProt Q99720)
Nectin-4: Nectin-4 (Homo sapiens, UniProt Q96NY8)
PFF0160c: Dihydroorotate dehydrogenase (quinone), mitochondrial (PFF0160c, Plasmodium falciparum, UniProt Q08210)

With `Cc1cc(F)ccc1NS(=O)(=O)c1ccc(-c2ccoc2)s1` the pIC50 was less than 5.00 (PFF0160c E182D; enzyme activity; inhibitor; absorbance).
With `COC(=O)C1(c2ccc(C)cc2)CC1CN1CCC(O)(c2ccccc2)CC1` (stereo not drawn) the pKi was 7.73 (SIGMAR1; ligand displacement; radioligand).
With `CCCC[C@@H]1NC(=O)[C@H](Cc2ccc(O)cc2)NC(=O)[C@@H]2CCCN2C(=O)[C@H](CC(=O)O)NC(=O)[C@H](C)NC(=O)[C@H](Cc2ccccc2)NC(=O)[C@@H]2CSCCC(=O)N3CN(CN(C3)C(=O)CCSC[C@H](NC(C)=O)C(=O)N[C@@H](CC(C)(C)C)C(=O)N3CCC[C@H]3C(=O)N[C@@H](CCC(=O)O)C(=O)N[C@H](CCCCNC(=O)CCc3cn(CCOCCOCCOCCOCCOCCC(=O)N[C@H]4CSCCC(=O)N5CN6CN(C5)C(=O)CCSC[C@H](NC(=O)[C@@H](CC(=O)O)NC(=O)[C@H](Cc5cccc7ccccc57)NC(=O)[C@@H]5CCCN5C4=O)C(=O)N[C@@H](CCSC)C(=O)N[C@@H](CCCCNC(=N)N)C(=O)N[C@@H](CC(=O)O)C(=O)N[C@@H](Cc4c[nH]c5ccccc45)C(=O)N[C@@H](CO)C(=O)N[C@@H]([C@@H](C)O)C(=O)N4CCC[C@H]4C(=O)N4C[C@H](O)C[C@H]4C(=O)N[C@@H](Cc4c[nH]c5ccccc45)C(=O)N[C@H](C(N)=O)CSCCC6=O)nn3)C(=O)N3CCC[C@H]3C(=O)N[C@@H](Cc3ccc(O)cc3)C(=O)N2)C(=O)CCSC[C@@H](C(N)=O)NC1=O` the pKd was 8.70 (Nectin-4; binding; SPR).
For `CN(C)CCC(c1ccc(Cl)cc1)c1ccccn1` (stereo not drawn), the pKi was 5.88 (SIGMAR1; ligand displacement; radioligand).
The pIC50 of `Cc1cccc(C(=O)N2CCN(Cc3cccc(NC(=O)c4cccs4)c3)CC2)c1` is reported as 5.18 (PFF0160c E182D; enzyme activity; inhibitor; absorbance).
The pKi of `Cc1cc2c(s1)Nc1ccccc1N=C2N1CCN(C)CC1` is reported as less than 5.00 (SIGMAR1; ligand displacement; radioligand).
With `CCCC[C@@H]1NC(=O)[C@H](Cc2ccc(O)cc2)NC(=O)[C@@H]2CCCN2C(=O)[C@H](CC(=O)O)NC(=O)[C@H](C)NC(=O)[C@H](Cc2ccccc2)NC(=O)[C@@H]2CSCCC(=O)N3CN(CN(C3)C(=O)CCSC[C@@H](C(=O)N[C@@H](C)C(N)=O)NC1=O)C(=O)CCSC[C@H](NC(C)=O)C(=O)N[C@@H](CC(C)(C)C)C(=O)N1CCC[C@H]1C(=O)N[C@@H](CCC(=O)O)C(=O)N[C@H](CCCCNC(=O)CCc1cn(CCOCCOCCOCCOCCOCCC(=O)NCCCC[C@H]3NC(=O)[C@H](Cc4cccc5ccccc45)NC(=O)[C@@H]4CCCN4C(=O)CCSCCC(=O)N4CN5CN(C4)C(=O)CCSC[C@H](NC3=O)C(=O)N[C@@H](CCSC)C(=O)N[C@@H](CCCCNC(=N)N)C(=O)N[C@@H](CC(=O)O)C(=O)N[C@@H](Cc3c[nH]c4ccccc34)C(=O)N[C@@H](CO)C(=O)N[C@@H]([C@@H](C)O)C(=O)N3CCC[C@H]3C(=O)N3C[C@H](O)C[C@H]3C(=O)N[C@@H](Cc3c[nH]c4ccccc34)C(=O)N[C@H](C(N)=O)CSCCC5=O)nn1)C(=O)N1CCC[C@H]1C(=O)N[C@@H](Cc1ccc(O)cc1)C(=O)N2` the pKd was 8.66 (Nectin-4; binding; SPR).
`Cc1c(-c2ccccc2)oc2c(C(=O)OCCN3CCCCC3)cccc2c1=O` gave a pKi of less than 5.00 (SIGMAR1; ligand displacement; radioligand).
`COCC(C)n1c(SCC(=O)Nc2cc(C(F)(F)F)ccc2Cl)nc2ccccc2c1=O` (stereo not drawn) has a pIC50 of 6.20 (PFF0160c; enzyme activity; inhibitor; absorbance).
With `C/C(=C\[N+](=O)[O-])c1ccccc1` the pKd was 3.14 (nerA (Agrobacterium radiobacter, UniProt O31246); binding; absorbance).
With `CCCC[C@@H]1NC(=O)[C@H](Cc2ccc(O)cc2)NC(=O)[C@@H]2CCCN2C(=O)[C@H](CC(=O)O)NC(=O)[C@H](C)NC(=O)[C@H](Cc2ccccc2)NC(=O)[C@@H]2CSCCC(=O)N3CN(CN(C3)C(=O)CCSC[C@@H](C(=O)N[C@@H](CNC(=O)CCOCCOCCOCCOCCOCCn3cc(CCC(=O)N[C@H]4CSCCC(=O)N5CN6CN(C5)C(=O)CCSC[C@H](NC(=O)[C@@H](CC(=O)O)NC(=O)[C@H](Cc5cccc7ccccc57)NC(=O)[C@@H]5CCCN5C4=O)C(=O)N[C@@H](CCSC)C(=O)N[C@@H](CCCCNC(=N)N)C(=O)N[C@@H](CC(=O)O)C(=O)N[C@@H](Cc4c[nH]c5ccccc45)C(=O)N[C@@H](CO)C(=O)N[C@@H]([C@@H](C)O)C(=O)N4CCC[C@H]4C(=O)N4C[C@H](O)C[C@H]4C(=O)N[C@@H](Cc4c[nH]c5ccccc45)C(=O)N[C@H](C(N)=O)CSCCC6=O)nn3)C(N)=O)NC1=O)C(=O)CCSC[C@H](NC(C)=O)C(=O)N[C@@H](CC(C)(C)C)C(=O)N1CCC[C@H]1C(=O)N[C@@H](CCC(=O)O)C(=O)N[C@H](C)C(=O)N1CCC[C@H]1C(=O)N[C@@H](Cc1ccc(O)cc1)C(=O)N2` the pKd was 8.96 (Nectin-4; binding; SPR).
`CSc1nc2nc(C)c(Cc3cccc(C(F)(F)F)c3)c(C)n2n1` has a pIC50 of less than 5.00 (PFF0160c E182D; enzyme activity; inhibitor; absorbance).
`CCCC[C@@H]1NC(=O)[C@H](Cc2ccc(O)cc2)NC(=O)[C@@H]2CCCN2C(=O)[C@H](CC(N)=O)NC(=O)[C@H](C)NC(=O)[C@H](Cc2ccccc2)NC(=O)[C@@H]2CSCCC(=O)N3CN(CN(C3)C(=O)CCSC[C@H](NC(C)=O)C(=O)N[C@@H](CC(C)(C)C)C(=O)N3CCC[C@H]3C(=O)N[C@@H](CCC(=O)O)C(=O)N[C@H](CCCCNC(=O)CCc3cn(CCOCCOCCOCCN(CCOCCOCCOCCC(=O)N[C@H]4CSCCC(=O)N5CN6CN(C5)C(=O)CCSC[C@H](NC(=O)[C@@H](CC(=O)O)NC(=O)[C@H](Cc5cccc7ccccc57)NC(=O)[C@@H]5CCCN5C4=O)C(=O)N[C@@H](CCSC)C(=O)N[C@@H](CCCCNC(=N)N)C(=O)N[C@@H](CC(=O)O)C(=O)N[C@@H](Cc4c[nH]c5ccccc45)C(=O)N[C@@H](CO)C(=O)N[C@@H]([C@@H](C)O)C(=O)N4CCC[C@H]4C(=O)N4C[C@H](O)C[C@H]4C(=O)N[C@@H](Cc4c[nH]c5ccccc45)C(=O)N[C@H](C(N)=O)CSCCC6=O)CCOCCOCCOCCn4cc(CCC(=O)NCCCC[C@H]5NC(=O)[C@H](CCC(=O)O)NC(=O)[C@@H]6CCCN6C(=O)[C@H](CC(C)(C)C)NC(=O)[C@@H](NC(C)=O)CSCCC(=O)N6CN7CN(C6)C(=O)CCSC[C@H](NC(=O)[C@H](Cc6ccc(O)cc6)NC(=O)[C@@H]6CCCN6C5=O)C(=O)N[C@@H](Cc5ccccc5)C(=O)N[C@@H](C)C(=O)N[C@@H](CC(N)=O)C(=O)N5CCC[C@H]5C(=O)N[C@@H](Cc5ccc(O)cc5)C(=O)N[C@@H](CCCC)C(=O)N[C@H](C(N)=O)CSCCC7=O)nn4)nn3)C(=O)N3CCC[C@H]3C(=O)N[C@@H](Cc3ccc(O)cc3)C(=O)N2)C(=O)CCSC[C@@H](C(N)=O)NC1=O` has a pKd of 8.72 (Nectin-4; binding; SPR).
The pIC50 of `Cc1cc(NC(=O)c2cc(S(=O)(=O)N3CCCCC3)ccc2C)no1` is reported as 5.77 (PFF0160c; enzyme activity; inhibitor; absorbance).
For `Fc1ccc([C@@H]2CCNC[C@H]2COc2ccc3c(c2)OCO3)cc1`, the pKi was 6.44 (SIGMAR1; ligand displacement; radioligand).
